Calls of active or inactive are those of the source.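 How the source made its calls: active means EC50 of 30 microM or lower, as activator or inhibitor; inactive means the rest.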
Target: Regulator of G-protein signaling 4 (Homo sapiens) (UniProt P49798)
Test: RGS4-Galphao binding modulators, SAR follow-up, biochemical, multiplexed bead flow cytometry, SAR compounds (AID 2295)
Settings: bead-based flow cytometry, RGS4-AF488 Galphao binding
Procedure, shortened: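 Assay system: Biotinylated human RGS4 on streptavidin beads, multiplexed with other RGS bead sets | Dosing: 9 points, threefold dilution steps | Times: 30-90 min incubation at room temperature | Signal: Flow cytometry, median bead green fluorescence | Evaluation: % response, EC50 and Ki (Kd 40 nM) | Replication: Duplicate values per compound concentration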

Chain of Regulator of G-protein signaling 4 (Homo sapiens) (P49798 whole entry, looked up): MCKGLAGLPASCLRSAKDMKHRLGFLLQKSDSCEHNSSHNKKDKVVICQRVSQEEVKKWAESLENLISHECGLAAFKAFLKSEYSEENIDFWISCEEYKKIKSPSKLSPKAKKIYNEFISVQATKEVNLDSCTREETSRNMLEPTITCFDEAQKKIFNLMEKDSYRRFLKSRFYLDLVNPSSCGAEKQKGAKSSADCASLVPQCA

Compound | EC50
Cc1[nH]n(-c2ccccc2)c(=S)c1C=NCCCN=Cc1c(C)[nH]n(-c2ccccc2)c1=S | > 30 µM (inactive)
Cc1cccc(N2CCN(C(=O)Cn3sc4nc(C)cc(C)c4c3=O)CC2C)c1 (stereo not drawn) | > 30 µM (inactive)

Now from value to molecule:

EC50 | Compound
> 30 µM (inactive) | CC(NC(=O)c1sc2cc([N+](=O)[O-])ccc2c1Cl)C(C)(C)C (stereo not drawn)
1.2 µM | NS(=O)(=O)c1ccc(N/N=C/c2ccc(O)c(O)c2O)c([N+](=O)[O-])c1
> 30 µM (inactive) | CC(=O)OCCCNc1cc(Sc2nc3ccccc3s2)c2nonc2c1[N+](=O)[O-]

Same assay, conditions: bead-based flow cytometry, RGS4-AF488 Galphao binding; measured here: Ki calculated from EC50

Compound | Ki [µM]
CCN=c1scc(C)n1/N=C/c1ccc(O)c(O)c1O | 3
O=C(NCCCN1CCOCC1)c1sc2cc([N+](=O)[O-])ccc2c1Cl | 8.57
Cc1cccc(N2CCN(C(=O)COc3nsc4nc(C)cc(C)c34)CC2C)c1 (stereo not drawn) | 5.83
CCOC(=O)c1sc(NC(=O)CSc2nnc(Cc3ccccc3)o2)c(C#N)c1C | 6.68
O=C(Cc1csc(N2CCOCC2)n1)N/N=C/c1ccc(O)c(O)c1O | 0.94
O=C1C(Cl)=C(N2CCCCC2)C(=O)C(Cl)=C1c1cnc(N2CCCCC2)s1 | 0.23
Cc1cc(Cl)ccc1N=c1ssnc1Cl | 0.26
CN1CCN(C2=C(Cl)C(=O)C(c3cnc(N4CCCCC4)s3)=C(Cl)C2=O)CC1 | 0.29
CN=c1scc(C)n1/N=C/c1ccc(O)c(O)c1O | 1.46

Continued, values first:

Ki [µM] | Compound
8.2 | CCN(CC)S(=O)(=O)c1cccc(-c2n[nH]c(=S)n2/N=C/c2ccc(C(=O)OC)cc2)c1
0.27 | O=c1c2ccccc2sn1-c1ccc(S(=O)(=O)N2CCCC2)cc1
0.49 | COc1ccc(C2=CC(=O)C=CC2=O)cc1
1.02 | NS(=O)(=O)c1ccc(N/N=C/c2ccc(O)c(O)c2O)c([N+](=O)[O-])c1
0.11 | O=c1c2ccccc2sn1-c1ccccc1
0.54 | CCN(CC)S(=O)(=O)c1cccc(C(=O)N/N=C/c2ccc(O)c(O)c2O)c1
9.37 | Cc1[nH]n(-c2ccccc2)c(=S)c1C=Nc1cccc([N+](=O)[O-])c1
0.14 | O=C(COc1ccccc1C(=O)N/N=C/c1ccc(O)c(O)c1)N/N=C/c1ccc(O)c(O)c1
5.62 | CCC(=O)NC(c1ccc(C)cc1)c1cc([N+](=O)[O-])c2cccnc2c1O (stereo not drawn)

From PubChem BioAssay AID2295 (NMMLSC, 2010)
